Results published in ChEMBL document CHEMBL5247673, “Discovery of Small Molecules Targeting the Frameshifting Element RNA in SARS-CoV-2 Viral Genome” (ACS Med Chem Lett, 2023).

Columns and labels:
MCF7 = experiment: (§1) Inhibition of programmed -1 ribosomal frameshifting in human MCF7 cells harboring pCherryGFP-CoV2-WT plasmid assessed as inhibition of GFP expression incubated for 30 mins by fluorescence microscopic analysis; type: functional, cell-based
Summary of the method: (§2)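 MCF-7 cells were treated with compound at various concentrations and transfected with an mCherry–FSE–GFP reporter: WT, a stop-codon negative control, or an in-frame no-FSE plasmid. GFP expression was the read-out, compared with a DMSO (0 μM) control. Data are mean ± SD of three independent experiments.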

[1] = as §1; type: functional, cell-based; conditions: MCF7, 0.5 h; summary of the method: as §2
[2] = Inhibition of programmed -1 ribosomal frameshifting in human MCF7 cells harboring pCherryGFP-CoV2-WT plasmid assessed as inhibition of GFP expression at 50 uM incubated for 30 mins by fluorescence microscopic analysis; type: functional; conditions: MCF7, 0.5 h; summary of the method: as §2

For `COc1ccc(-c2nc(NCCN3CCOCC3)c3ccccc3n2)cc1`, the inhibition (MCF7) was “Dose-Dependent Effect”.
`CCNCC1CCN(c2c(F)cc3c(=O)c(C(=O)O)cn(CC)c3c2F)C1` (stereo not drawn) [MERAFLOXACIN] showed an IC50 [1] of 33.5 µM.
`COc1ccc(-c2nc(NCCN3CCOCC3)c3cc(OC)ccc3n2)cc1` showed an inhibition at 50 µM [2] of 50%.
